Results published in ChEMBL document CHEMBL2396550, “Manzamine A, a marine-derived alkaloid, inhibits accumulation of cholesterol ester in macrophages and suppresses hyperlipidemia and atherosclerosis in vivo” (Bioorg Med Chem, 2013).
Calls of active or inactive are those of the source. The calls are words filed in the database; no cut-off is given here.

Assays:
[1] = Inhibition of microsomal ACAT in cholesterol-fed JW rabbit intestine using [14C]oleoyl-CoA as substrate incubated for 5 mins prior to substrate addition measured after 5 to 10 mins by liquid scintillation counting analysis; assay type: microsomes, Oryctolagus cuniculus
MDM [2] = experiment: Antihyperlipidemic activity in human MDM assessed as inhibition of acetylated LDL-induced [3H]-cholesterol ester accumulation at 20 uM after 24 hrs by radioscanner analysis in presence of [3H]-oleate-conjugated BSA; assay type: functional
Outline: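 Monocytes were isolated from healthy-volunteer blood on Ficoll, allowed to adhere for 1 h, then differentiated for 7 days into macrophages in DMEM with 10% pooled human serum. The macrophages were incubated for 24 h at 37 °C in 5% CO2 with 50 μg/mL AcLDL, 0.1 mM BSA-conjugated [3H]oleate and 20 μM sample. Cellular lipids were extracted, [3H]CE was separated by TLC, and it was quantified by radioscanner.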

[3] = target: T1, Sterol O-acyltransferase 1 (Homo sapiens, UniProt P35610); experiment: Inhibition of ACAT1 (unknown origin)
T1 sequence (P35610 whole entry): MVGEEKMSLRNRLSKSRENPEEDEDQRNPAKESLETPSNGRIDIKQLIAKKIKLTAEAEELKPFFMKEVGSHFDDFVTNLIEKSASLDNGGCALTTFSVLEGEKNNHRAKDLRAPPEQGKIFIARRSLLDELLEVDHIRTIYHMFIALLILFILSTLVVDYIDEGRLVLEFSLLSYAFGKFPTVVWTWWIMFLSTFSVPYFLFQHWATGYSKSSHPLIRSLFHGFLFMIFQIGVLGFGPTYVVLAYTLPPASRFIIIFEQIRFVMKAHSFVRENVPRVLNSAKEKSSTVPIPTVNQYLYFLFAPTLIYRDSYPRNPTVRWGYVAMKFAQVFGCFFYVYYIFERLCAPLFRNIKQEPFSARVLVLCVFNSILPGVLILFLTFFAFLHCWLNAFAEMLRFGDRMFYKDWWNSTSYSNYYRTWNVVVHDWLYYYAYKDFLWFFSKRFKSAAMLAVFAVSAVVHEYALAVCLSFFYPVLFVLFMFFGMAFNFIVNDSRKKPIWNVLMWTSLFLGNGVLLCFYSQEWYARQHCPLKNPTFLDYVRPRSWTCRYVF

[4] = target: T2, Sterol O-acyltransferase 2 (Homo sapiens, UniProt O75908); experiment: Inhibition of macrophage ACAT2 (unknown origin)
T2 sequence (O75908 whole entry): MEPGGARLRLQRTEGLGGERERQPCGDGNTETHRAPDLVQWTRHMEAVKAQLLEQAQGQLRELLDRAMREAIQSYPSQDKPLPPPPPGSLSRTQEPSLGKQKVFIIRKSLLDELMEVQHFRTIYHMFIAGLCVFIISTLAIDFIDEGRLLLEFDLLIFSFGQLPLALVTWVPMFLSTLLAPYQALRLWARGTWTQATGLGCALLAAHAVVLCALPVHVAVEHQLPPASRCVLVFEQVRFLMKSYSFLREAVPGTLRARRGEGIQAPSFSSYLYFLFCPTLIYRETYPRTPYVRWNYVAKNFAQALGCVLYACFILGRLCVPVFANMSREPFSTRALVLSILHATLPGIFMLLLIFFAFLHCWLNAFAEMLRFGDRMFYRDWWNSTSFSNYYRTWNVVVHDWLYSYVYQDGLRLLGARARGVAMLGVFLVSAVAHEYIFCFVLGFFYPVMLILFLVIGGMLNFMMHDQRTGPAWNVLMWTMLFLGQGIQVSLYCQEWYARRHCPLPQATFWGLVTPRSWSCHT

[5] = target: T1, Sterol O-acyltransferase 1; experiment: Inhibition of macrophage ACAT (unknown origin)
CHO [6] = experiment: Antihyperlipidemic activity in CHO cells overexpressing human ACAT2 assessed as inhibition of [3H]-cholesterol ester accumulation after 24 hrs by radioscanner analysis in presence of [3H]-oleate-conjugated BSA; assay type: functional, cell-based; settings: Cricetulus griseus
Outline: (§1)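 CHO cells stably overexpressing human ACAT-1 or ACAT-2, grown in F-12 HAM with 10% FCS and G418 800 μg/mL. Incubated 24 h in medium with 10% FCS, 0.1 mM [3H]oleate–BSA and graded compound concentrations; no AcLDL. Lipids extracted, [3H]CE separated by TLC and counted by radioscanner.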

MDM [7] = experiment: Effect on ACAT expression in human MDM at 5 to 30 uM after 24 hrs by immunoblot analysis; assay type: functional
Outline: (§2)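 HMDMs exposed 24 h to graded compound concentrations, solubilised in 1% Triton X-100, boiled in SDS sample buffer, then N-glycosidase-treated at 37 °C for 24 h. 10 μg protein run on 10% SDS-PAGE and immunoblotted for human ACAT-1, SR-A (E5) or SR-BI, with β-actin reprobe; band density quantified.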

Mus musculus [8] = species on record: Mus musculus; experiment: (§3) Inhibition of microsomal ACAT in apoE-deficient mouse peritoneal macrophage using [14C]oleoyl-CoA as substrate assessed as formation of cholesteryl [14C]-oleate […] by TLC analysis
[9] = as §3
[10] = Cytotoxicity against human MDM assessed as inhibition of acetylated LDL-induced [3H]-triglyceride synthesis at 50 uM after 24 hrs by radioscanner analysis in presence of [3H]-oleate-conjugated BSA
Outline: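 HMDMs incubated 24 h with AcLDL 50 μg/mL and 0.1 mM [3H]oleate–BSA with or without compound; extracted lipids assayed for TG-[3H]oleate radioactivity.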

Mus musculus [11] = experiment: Antiatherosclerotic activity in apoE-deficient C57BL/6 mouse assessed as decrease in total plasma cholesterol level at 30 mg/kg/day administered through feeding measured after 80 days relative to control; assay type: functional; parameters: scale not given: the % may be the effect or the level left
[12] = target: T1, Sterol O-acyltransferase 1; experiment: (§4) Non-competitive inhibition of human microsomal ACAT1 overexpressed in CHO cells using [14C]oleoyl-CoA as substrate assessed as formation of cholesteryl [14C]-oleate […]
[13] = target: T3, Sterol O-acyltransferase 1 (Homo sapiens) (UniProt P35610); experiment: as §4
T3 sequence (whole entry): T1 sequence (P35610 whole entry)

Mus musculus [14] = experiment: Antiatherosclerotic activity in apoE-deficient C57BL/6 mouse assessed as decrease in atherosclerotic lesion size in aortic sinus at 30 mg/kg/day administered through feeding measured after 80 days by oil red O/hematoxylin staining assay relative to control; assay type: functional; parameters: scale not given: the % may be the effect or the level left
[15] = Cytotoxicity against human MDM assessed as cell viability at 50 uM after 24 hrs by WST-8 assay
Outline: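 HMDMs seeded at 1×10^4 per well, treated with compound; viability read by WST-8 assay.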

Mus musculus [16] = experiment: Antiatherosclerotic activity in apoE-deficient C57BL/6 mouse assessed as decrease in plasma triglyceride level at 30 mg/kg/day administered through feeding measured after 80 days relative to control; assay type: functional; parameters: scale not given: the % may be the effect or the level left
Mus musculus [17] = experiment: Antiatherosclerotic activity in apoE-deficient C57BL/6 mouse assessed as decrease in plasma free cholesterol level at 30 mg/kg/day administered through feeding measured after 80 days relative to control; assay type: functional; parameters: scale not given: the % may be the effect or the level left
MDM [18] = experiment: Effect on scavenger receptor-A expression in human MDM at 5 to 30 uM after 24 hrs by immunoblot analysis; assay type: functional; outline: as §2
[19] = system: Peritoneal macrophage cell; experiment: (§5) Antihyperlipidemic activity in apoE-deficient mouse peritoneal macrophages assessed as inhibition of acetylated LDL-induced [3H]-cholesterol ester accumulation after 24 hrs by radioscanner analysis in presence of [3H]-oleate-conjugated BSA; assay type: functional, cell-based
Outline: (§6)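 Peritoneal macrophages from apoE-deficient mice, cultured in DMEM with 10% pooled human serum, 37 °C, 5% CO2. [3H]CE accumulation after AcLDL loading was measured by the [3H]oleate/TLC method.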

[20] = as §5; assay type: functional, cell-based; settings: Peritoneal macrophage cell; outline: as §6
MDM [21] = experiment: Effect on scavenger receptor-B1 expression in human MDM at 5 to 30 uM after 24 hrs by immunoblot analysis; assay type: functional; outline: as §2
MDM [22] = experiment: (§7) Antihyperlipidemic activity in human MDM assessed as inhibition of acetylated LDL-induced [3H]-cholesterol ester accumulation after 24 hrs by radioscanner analysis in presence of [3H]-oleate-conjugated BSA; assay type: functional
Outline: (§8)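 Human monocytes from healthy volunteer blood by Ficoll, adhered 1 h, differentiated 7 days in DMEM with 10% pooled human serum. Monolayers incubated 24 h with AcLDL 50 μg/mL plus 0.1 mM [3H]oleate–BSA with or without compound; lipids extracted, [3H]cholesteryl oleate separated by TLC and counted by radioscanner.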

[23] = as §7; assay type: functional; outline: as §8
[24] = target: T2, Sterol O-acyltransferase 2; experiment: (§9) Non-competitive inhibition of human microsomal ACAT2 overexpressed in CHO cells using [14C]oleoyl-CoA as substrate assessed as formation of cholesteryl [14C]-oleate […]
[25] = target: T4, Sterol O-acyltransferase 2 (Homo sapiens) (UniProt O75908); experiment: as §9
T4 sequence (whole entry): T2 sequence (O75908 whole entry)

CHO [26] = experiment: Antihyperlipidemic activity in CHO cells overexpressing human ACAT1 assessed as inhibition of [3H]-cholesterol ester accumulation after 24 hrs by radioscanner analysis in presence of [3H]-oleate-conjugated BSA; assay type: functional, cell-based; settings: Cricetulus griseus; outline: as §1
[27] = Cytotoxicity against human MDM assessed as change in cell morphology at 50 uM
[28] = target: T1, Sterol O-acyltransferase 1; experiment: (§10) Non-competitive inhibition of microsomal ACAT in human MDM using [14C]oleoyl-CoA as substrate assessed as formation of cholesteryl [14C]-oleate […]
[29] = target: T3, Sterol O-acyltransferase 1 (Homo sapiens); experiment: as §10
MDM [30] = experiment: Inhibition of endocytic [125I]-acetylated LDL uptake in human MDM at 50 uM after 5 hrs; assay type: functional
Outline: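 Day-7 HMDMs in DMEM with 3% BSA, incubated 5 h at 37 °C with 125I-AcLDL (50 μg/mL, 600 cpm/ng) plus compound. Degradation was measured as TCA-soluble, AgNO3-cleared medium radioactivity. Cell-associated counts came from 0.1 M NaOH lysates after ice-cold PBS/1% BSA washes and were normalised to protein.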

Mus musculus [31] = experiment: Antiatherosclerotic activity in apoE-deficient C57BL/6 mouse assessed as decrease in plasma LDL cholesterol level at 30 mg/kg/day administered through feeding measured after 80 days relative to control; assay type: functional; parameters: scale not given: the % may be the effect or the level left
[32] = target: T1, Sterol O-acyltransferase 1
[33] = target: T2, Sterol O-acyltransferase 2; experiment: Inhibition of ACAT2 in human MDM assessed as inhibition of acetylated LDL-induced cholesterol ester accumulation after 1 hr by HPLC analysis

## CN(C)c1ccc(NC(=O)N(C[C@H]2CC[C@H](CN(C(=O)Nc3ccc(N(C)C)cc3)C3CCCCC3)CC2)C2CCCCC2)cc1
[1]
  IC50: 0.0076 µM

## Oc1cccc2c1[nH]c1c(C3=C[C@@]4(O)CC/C=C\CCCCN5CC[C@@H]3[C@]3(CC6/C=C\CCCCN6[C@H]34)C5)nccc12 (some centres undefined)
MDM [2]
  inhibition: Active

## O=CC1=C[C@@]2(O)CC/C=C\CCCCN3CC[C@@H]1[C@]1(C[C@@H]4/C=C\CCCCN4[C@H]12)C3
MDM [2]
  inhibition: Active

## O=C1CCCN2[C@@H]3[C@@]45CN6CCCC/C=C\CC[C@@]3(C=C(c3nccc7c3[nH]c3ccccc37)[C@@H]4CC6)O[C@]2(CC1)C5
MDM [2]
  inhibition: Active

## Oc1ccc2[nH]c3c(C4=C[C@@]5(O)CC/C=C\CCCCN6CCC4[C@]4(C[C@@H]7/C=C\CCCCN7[C@H]45)C6)nccc3c2c1 (some centres undefined)
MDM [2]
  inhibition: Active

## CCCCCCCCN1CCc2c(C)c(CC(=O)O)c(C)c(NC(=O)C(C)(C)C)c21 [PACTIMIBE]
[3]
  IC50: 4.9 µM
[4]
  IC50: 3 µM

## CCCCCCCCCN(CC(C)(C)C)C(=O)N[C@H]1CCCC[C@@H]1OC(=O)CCNC(=O)[C@@H]1OC(C)(C)OCC1(C)C
[5]
  IC50: 0.032 µM

## c1ccc2c(c1)[nH]c1cnccc12
MDM [2]
  inhibition: Active

## O[C@]12C=C(c3nccc4c3[nH]c3ccccc34)[C@@H]3CCN(CCCC/C=C\CC1)C[C@@]31C[C@@H]3/C=C\CCCCN3[C@H]12 [MANZAMINE A]
CHO [6]
  inhibition: Dose-dependent effect
MDM [7]
  Activity: inactive
Mus musculus [8]
  inhibition: Dose-dependent effect
[9]
  IC50: 5.8 µM
[10]
  Activity: Toxic
Mus musculus [11]
  Activity: 40%
[12]
  IC50: 6.2 µM
[13]
  inhibition: Dose-dependent effect
Mus musculus [14]
  Activity: 45%
[15]
  Activity: Toxic
Mus musculus [16]
  Activity: 50%
MDM [2]
  inhibition: Active
Mus musculus [17]
  Activity: 20%
MDM [18]
  Activity: inactive
[19]
  inhibition: Dose-dependent effect
[20]
  IC50: 6.2 µM
MDM [21]
  Activity: inactive
MDM [22]
  inhibition: Dose-dependent effect
[23]
  IC50: 4.1 µM
[24]
  IC50: 4.8 µM
[25]
  inhibition: Dose-dependent effect
CHO [26]
  inhibition: Dose-dependent effect
[27]
  Activity: Toxic
[28]
  IC50: 6.4 µM
[29]
  inhibition: Dose-dependent effect
MDM [30]
  inhibition: Active
Mus musculus [31]
  Activity: 40%

## O[C@H]1/C=C/C[C@]2(O)C=C(c3nccc4c3[nH]c3ccccc34)[C@@H]3CCN(CCCC1)C[C@@]31C[C@@H]3/C=C\CCCCN3[C@H]12
MDM [2]
  inhibition: Active

## CC(C)c1cc(C(C)C)c(CC(=O)NS(=O)(=O)Oc2c(C(C)C)cccc2C(C)C)c(C(C)C)c1 [AVASIMIBE]
[32]
  IC50: 23.5 µM
[33]
  IC50: 9.2 µM
